OXTR potentiate – potentiators of human oxytocin receptor; CHO-OTR cells, Fluo-8 calcium fluorescence, potentiator mode; 0% = oxytocin EC15, 100% = EC100; activation, % at 3 µM; hit rate 0.061% among 320,000;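 active = activation above that plate's cutoff, the mean activation of tested compounds plus 3 SD, cut at about 6.6% in these data, passing the limit was not always enough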;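 also: 100% uses oxytocin at 75 nM as the full agonist control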
Target sequence (P30559 whole entry, looked up): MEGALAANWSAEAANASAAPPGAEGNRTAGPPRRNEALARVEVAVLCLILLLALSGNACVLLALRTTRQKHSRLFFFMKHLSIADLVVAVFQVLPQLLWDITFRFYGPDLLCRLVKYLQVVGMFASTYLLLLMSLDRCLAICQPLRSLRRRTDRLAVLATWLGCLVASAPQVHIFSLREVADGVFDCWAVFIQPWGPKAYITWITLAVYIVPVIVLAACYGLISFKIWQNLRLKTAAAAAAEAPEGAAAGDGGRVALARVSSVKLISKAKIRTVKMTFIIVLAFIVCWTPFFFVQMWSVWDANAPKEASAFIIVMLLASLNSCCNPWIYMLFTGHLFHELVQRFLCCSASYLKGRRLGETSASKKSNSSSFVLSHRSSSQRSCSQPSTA
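test system = CHO-OTR cells, human receptor | compound = single-point 3.0 µM | schedule = 6 min compound pre-incubation at room temperature, 100 s kinetic read | signal = Fluo-8 no-wash calcium dye fluorescence, excitation 470-495 nm, emission 515-575 nm | repeats = single well per compound, singlicate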
TAAR1 antag – human TAAR1 antagonism; Q96RJ0; hit rate 1.5% among 360,000; inhibition, % at 3 µM; CHO RD-HGA16 TAAR1, Fluo-8 calcium fluorescence, antagonist;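 active = inhibition above a per-plate cutoff, the mean inhibition of test compounds on that plate plus 3 SD, cut at about 49% in these data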;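 also: 0% = DMSO plus EC80 beta-PEA response and 100% = DMSO alone without agonist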
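Assay system: CHO-derived RD-HGA16 cells stably expressing human TAAR1 plus Gα16. Timing: 140 s kinetic read after compound, 140 s after agonist. Technique: kinetic Fluo-8 calcium fluorescence measurement. Measure: % inhibition of agonist calcium response.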
V1aR counter – V1a receptor agonism, counter-screen for OXTR agonists; P37288; CHO-V1R cells, Fluo-8 calcium fluorescence, agonist mode; 0% DMSO, 100% 3 nM vasopressin; activation, % at 3 µM; hit rate 0.25% among 320,000; AID 2797;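 active = activation above the mean activation of all tested compounds plus 3 SD, per screening run, cut at about 20% in these data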;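 also: signal is peak over basal fluorescence ratio across a 100 second FLIPR read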
Target sequence (P37288 whole entry, looked up): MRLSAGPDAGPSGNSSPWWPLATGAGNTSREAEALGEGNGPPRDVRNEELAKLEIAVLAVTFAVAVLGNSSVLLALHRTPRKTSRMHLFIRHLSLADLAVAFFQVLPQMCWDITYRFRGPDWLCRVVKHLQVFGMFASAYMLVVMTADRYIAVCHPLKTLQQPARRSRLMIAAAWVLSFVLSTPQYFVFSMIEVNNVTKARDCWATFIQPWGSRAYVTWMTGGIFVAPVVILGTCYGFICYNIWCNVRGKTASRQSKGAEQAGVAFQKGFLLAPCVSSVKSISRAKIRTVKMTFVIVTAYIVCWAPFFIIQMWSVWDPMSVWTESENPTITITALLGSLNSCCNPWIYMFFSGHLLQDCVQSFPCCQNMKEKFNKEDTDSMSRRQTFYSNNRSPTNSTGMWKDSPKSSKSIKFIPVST
OXTR agonist – agonists of human oxytocin receptor; P30559; CHO-OTR cells, Fluo-8 calcium fluorescence; normalized: DMSO 0%, oxytocin 100%; activation, % at 3 µM; hit rate 0.32% among 320,000;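 active = activation above the mean of all tested compounds plus 3 SD, cutoff set per screening run, cut at about 20% in these data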;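 also: peak over basal fluorescence ratio from a 100 s FLIPR kinetic read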
TAAR1 ag – human TAAR1 agonism; hit rate 0.99% among 360,000; Q96RJ0; CHO RD-HGA16 TAAR1, Fluo-8 calcium fluorescence; vehicle wells 0%, saturating PEA agonist 100%; activation, % at 3 µM;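 active = activation above the mean activation of all test compounds in the run plus 3 SD, cut at about 38% in these data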
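Benchmarks: low control DMSO, high control PEA (EC100); System: CHO RD-HGA16 cells carrying human TAAR1 plus Gα16; Detection: Fluo-8 fluorescence, 5 s baseline then 140 s kinetic read; Schedule: 17-24 h plating, Fluo-8 75 min 37 °C, 30 min RT; Read-out basis: % activation from peak over basal fluorescence ratio, DMSO-to-PEA scaled.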
TAAR1 ag conf – confirmation of human TAAR1 agonists; shares compounds with TAAR1 ag; CHO RD-HGA16 TAAR1, Fluo-8 calcium fluorescence; scaled: DMSO 0%, maximal phenethylamine 100%; activation, % at 3 µM; hit rate 82% among 2,400; AID 651783;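 active = activation above a cutoff set at the run's mean compound activation plus 3 SD, cut at about 39% in these data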
Ga16 ag counter – counter-screen for TAAR1 agonists: nonselective agonists in parental cells; shares compounds with TAAR1 ag; hit rate 50% among 2,400; CHO-Ga16 parental, Fluo-8 calcium fluorescence; normalized to maximal ATP response, DMSO zero; AID 651787; activation, % at 3 µM;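 active = activation above the run cutoff, the mean activation over all tested wells plus 3 SD, cut at about 12% in these data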;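 also: 0% = DMSO wells and 100% = maximal ATP response on the peak over basal ratio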
TAAR1 desens – counter-screen for human TAAR1 agonists: agonists that desensitize TAAR1 | inhibition, % at 3 µM | hit rate 46% among 2,400 | shares compounds with TAAR1 ag | AID 651951 | CHO RD-HGA16 hTAAR1, Fluo-8 calcium, beta-PEA response inhibition;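 active = inhibition above the run cutoff, the mean inhibition of all test compounds plus 3 SD, cut at about 49% in these data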;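 also: beta-PEA stimulus applied at its EC80; loss of beta-PEA calcium signal after compound pretreatment read as receptor desensitization; 0% = DMSO with beta-PEA at EC80 and 100% = DMSO alone without agonist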
Ga16 nonsel ant – nonselective Ga16 antagonism, counter-screen; inhibition, % at 3 µM; hit rate 39% among 2,400; shares compounds with TAAR1 ag; CHO-Ga16 ATP-induced calcium, Fluo-8 fluorescence;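 active = inhibition above the plate's mean compound inhibition plus 3 SD, computed per plate, cut at about 22% in these data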;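 also: 0% = EC80 ATP with DMSO and 100% = DMSO wells without ATP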
* hit, by the source's call; ! = not confirmed by another sample. A selection: hits, their analogues and other compounds. The true share with any hit is near 2.3%.

Results for O=C(NCC(c1ccco1)N1CCc2ccccc2C1)C(=O)Nc1ccccc1 (configuration not stated) ?
OXTR potentiate: -10.5; TAAR1 antag: -4.0; V1aR counter: -0.7; OXTR agonist: -1.0; TAAR1 ag: 26.4

What do the screens show for `CC(C)NC(=O)C1(C)CSCC(=O)N1Cc1cccs1` (configuration not stated)?
TAAR1 antag: -3.4; TAAR1 ag: 2.3

What do the screens show for `CN1CCNC(=O)C1CC(=O)NCCc1ccccc1F` (configuration not stated)?
OXTR potentiate: -2.9; TAAR1 antag: 29.9; V1aR counter: 0.6; OXTR agonist: -0.1; TAAR1 ag: 74.3*; TAAR1 ag conf: 88.7*; Ga16 ag counter: 2.0; TAAR1 desens: 59.3*; Ga16 nonsel ant: 5.5

How did CN1CCN(c2ccc(NC(=O)COc3ccccc3[N+](=O)[O-])cc2)CC1 do in these assays?
OXTR potentiate: -12.3; TAAR1 antag: -0.2; V1aR counter: 1.4; OXTR agonist: 0.3; TAAR1 ag: 12.8

What do the screens show for `CC1(C)C[C@H](O)[C@]2(CO)[C@H](O)C[C@]3(C)C(=CCC4[C@@]5(C)CC[C@H](O)C(C)(C)C5CC[C@]43C)[C@@H]2C1` (some centres not stated)?
OXTR potentiate: -1.5; TAAR1 antag: 36.0; V1aR counter: 0.6; OXTR agonist: 1.4; TAAR1 ag: 51.2*; TAAR1 ag conf: 32.5; Ga16 ag counter: 7.9; TAAR1 desens: 32.1; Ga16 nonsel ant: 20.7

What do the screens show for `CCN(CC)c1ccc(/C=C/C(=O)C2C(=O)C=C(C)OC2=O)cc1` (configuration not stated)?
OXTR potentiate: -29.3; TAAR1 antag: 107.8*; V1aR counter: 141.3*; OXTR agonist: 158.1*; TAAR1 ag: 406.2*; TAAR1 ag conf: 536.0*; Ga16 ag counter: 663.6*; TAAR1 desens: 108.6*; Ga16 nonsel ant: 104.8*

What do the screens show for `O=C(NCC(c1ccco1)N1CCc2ccccc2C1)c1ccccc1` (configuration not stated)?
OXTR potentiate: -0.3; TAAR1 antag: -16.6; V1aR counter: -1.3; OXTR agonist: -2.5; TAAR1 ag: 2.7

How did COc1cc(OC)cc(C(=O)NC(=S)NNC(=O)Cc2cccs2)c1 do in these assays?
OXTR potentiate: 1.2; TAAR1 antag: 15.7; V1aR counter: 1.0; OXTR agonist: 0.6; TAAR1 ag: 80.3*; TAAR1 ag conf: 56.2*; Ga16 ag counter: 36.8*; TAAR1 desens: 27.7; Ga16 nonsel ant: 16.1

Results for CCCOc1ccc(OC(=O)c2ccc(Br)o2)cc1 ?
OXTR potentiate: -24.0; TAAR1 antag: 101.6*; V1aR counter: 64.3*; OXTR agonist: 42.4*; TAAR1 ag: 136.8*; TAAR1 ag conf: 114.6*; Ga16 ag counter: 94.6*; TAAR1 desens: 85.5*; Ga16 nonsel ant: 79.1*

Results for CC1CCN(CCCOc2ccc(OCc3ccccc3)cc2)CC1 ?
OXTR potentiate: -10.1; TAAR1 antag: 17.6; V1aR counter: 4.7; OXTR agonist: 6.7; TAAR1 ag: 59.1*; TAAR1 ag conf: 40.7*; Ga16 ag counter: 23.6*; TAAR1 desens: 20.9; Ga16 nonsel ant: 23.1*

How did Oc1ccc(C2CNCCc3c2cc(O)c(O)c3Cl)cc1 (configuration not stated) do in these assays?
OXTR potentiate: -1.1; TAAR1 antag: 13.1; V1aR counter: 0.7; OXTR agonist: 0.7; TAAR1 ag: 61.8*!; TAAR1 ag conf: 81.1*; Ga16 ag counter: 0.0; TAAR1 desens: 75.7*; Ga16 nonsel ant: 10.2

How did CCCCc1cc(O)c(CCCC)c(O)c1 do in these assays?
OXTR potentiate: -25.1; TAAR1 antag: 101.7*; V1aR counter: 80.6*; OXTR agonist: 86.1*; TAAR1 ag: 112.6*; TAAR1 ag conf: 130.4*; Ga16 ag counter: 94.9*; TAAR1 desens: 105.8*; Ga16 nonsel ant: 92.4*

What do the screens show for `Cc1ccc2[nH]c3c(c2c1)CNCC3`?
OXTR potentiate: -7.5; TAAR1 antag: 7.5; V1aR counter: 2.1; OXTR agonist: 1.9; TAAR1 ag: 27.6

How did CCOC(=O)N1CCN(C(C(=O)NC2CCCC2)c2ccco2)CC1 (configuration not stated) do in these assays?
TAAR1 antag: -13.3; TAAR1 ag: 2.7

How did Cc1c(CN2CCCC(C)C2)c(O)n(CCO)c(=O)c1C#N (configuration not stated) do in these assays?
OXTR potentiate: -1.3; V1aR counter: 0.0; OXTR agonist: 0.8; Ga16 ag counter: 1.2; Ga16 nonsel ant: 7.9

Results for CC(C)=C1C2CCC1C(C(=O)Nc1cc(C)cc(C)c1)C2C(=O)O (configuration not stated) ?
OXTR potentiate: -5.0; TAAR1 antag: 15.8; V1aR counter: -1.4; OXTR agonist: -0.7; TAAR1 ag: 5.3

What do the screens show for `CCC(C)(C)NC(=O)C(c1cccc(OC)c1)N(C(=O)c1ccn[nH]1)c1cccc(OC)c1` (configuration not stated)?
OXTR potentiate: -4.6; TAAR1 antag: 38.7; V1aR counter: 1.0; OXTR agonist: 0.6; TAAR1 ag: 49.6*; TAAR1 ag conf: 26.5; Ga16 ag counter: 14.5*; TAAR1 desens: 39.0; Ga16 nonsel ant: 28.1*

Results for CC(O)[C@H]1CNC(=S)N1CCc1cccc(F)c1 (some centres not stated) ?
OXTR potentiate: 5.6; TAAR1 antag: 3.3; V1aR counter: 0.3; OXTR agonist: 0.1; TAAR1 ag: 3.7

What do the screens show for `CCCCCCCCN1C(=O)[C@H](CC(=O)N2CCN(C(=O)OCC)CC2)C[C@@]2(C(=O)OCC)CCCC=C12`?
TAAR1 antag: -44.6; TAAR1 ag: -3.1

What do the screens show for `CCC(=O)N(CC)c1nc(-c2ccc(OC)cc2)cs1`?
OXTR potentiate: -6.4; TAAR1 antag: 70.3*; V1aR counter: 1.8; OXTR agonist: 4.8; TAAR1 ag: 69.8*; TAAR1 ag conf: 43.5*; Ga16 ag counter: 44.1*; TAAR1 desens: 58.1*; Ga16 nonsel ant: 46.5*

What do the screens show for `Cc1oc(-c2ccccc2)nc1CS(=O)CC(=O)N1CCc2ccccc2C1` (configuration not stated)?
OXTR potentiate: 2.8; TAAR1 antag: -15.1; V1aR counter: -0.5; OXTR agonist: -2.0; TAAR1 ag: 56.4*; TAAR1 ag conf: 90.8*; Ga16 ag counter: 0.4; TAAR1 desens: 43.6; Ga16 nonsel ant: 1.6

How did CN(CCC#N)c1ccc(/C=C(\C#N)c2ccccn2)cc1 do in these assays?
OXTR potentiate: -11.9; TAAR1 antag: 19.3; V1aR counter: 2.5; OXTR agonist: 1.1; TAAR1 ag: 86.4*; TAAR1 ag conf: 3.1; Ga16 ag counter: 5.1; TAAR1 desens: 8.2; Ga16 nonsel ant: 9.8

From PubChem BioAssay
